Compound activity deposited in PubChem by several laboratories.
m5-HT2A agonist: activates the mouse 5-HT2A serotonin receptor; 360,000 compounds, 0.66% hits; CHO-K1 mHTR2A beta-arrestin complementation, luminescence; percent of 30 µM serotonin response; activation, % at 7.6 µM;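 active = activation above a run cutoff, the mean activation of all tested compounds plus 3 SD, cut at about 14% in these data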
Hep lipid drop: hepatic lipid droplet formation modulation; 240,000 compounds, 0.4% hits; inhibition, % at 6.5 µM; AML12 mouse hepatocytes, oleate lipid droplets, BODIPY imaging;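 active = lipid droplet intensity inhibited by at least 50%, with more than 500 cells counted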
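Technique: fluorescence imaging, 20x objective, two fields per well / Assay system: AML12 hepatocytes (mouse) / Measure: % inhibition of lipid droplet signal / Doses: 6.5 µM single-point dosing / Incubation: overnight exposure / Reagent: 100 µM oleic acid challenge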
MC4R antag cAMP: blocks human MC4R cAMP signaling; 360,000 compounds, 0.48% hits; inhibition, % at 6.5 µM; P32245; AID 540295; MC4R-expressing cells, MTII-stimulated cAMP, LANCE TR-FRET;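 active = inhibition above its plate's cutoff, the mean of tested wells on that plate plus 3 SD, cut at about 29% in these data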
Target sequence (P32245 whole entry, looked up): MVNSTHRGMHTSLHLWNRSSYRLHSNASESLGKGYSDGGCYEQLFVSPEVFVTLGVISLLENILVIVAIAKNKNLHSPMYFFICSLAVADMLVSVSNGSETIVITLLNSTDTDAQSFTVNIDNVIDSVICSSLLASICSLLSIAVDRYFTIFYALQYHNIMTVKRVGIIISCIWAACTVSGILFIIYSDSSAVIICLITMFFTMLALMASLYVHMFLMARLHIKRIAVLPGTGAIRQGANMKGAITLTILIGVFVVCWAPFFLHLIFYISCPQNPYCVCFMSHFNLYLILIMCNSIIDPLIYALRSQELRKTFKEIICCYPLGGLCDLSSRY
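Test system: U2OS cells stably expressing human melanocortin 4 receptor (MC4R); also added: Melanotan II challenge; compound: 6.5 µM single dose; timing: 30-min compound preincubation, 1-h Melanotan II challenge, 1-h detection, room temperature; signal: Eu-cAMP/anti-cAMP TR-FRET, emission 671 nm; repeats: one well per compound, no replicates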
PREPL inhibitor: human PREPL enzyme inhibition; Q4J6C6; recombinant PREPL, fluorescence polarization activity-based probe; inhibition, % at 5.96 µM; 320,000 compounds, 0.68% hits; AID 2751; in the data active = inhibition above about 43%
NTR1 ag: agonists of human neurotensin receptor NTR1 | 330,000 compounds, 0.17% hits | activation, % at 20 µM | P30989 | AID 493036 | NTR1-U2OS beta-arrestin-GFP spot imaging, agonist mode;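 active = activation at or above 40% of the spot to cytoplasm intensity ratio, with at least 20 cells analyzed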
MC4R barr agon: activates human MC4R beta-arrestin recruitment; 360,000 compounds, 0.98% hits; activation, % at 8.9 µM; AID 540308; U2OS MC4R beta-arrestin complementation, luminescence; percent of melanotan II response, DMSO zero; P32245;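 active = activation above a per-plate cutoff, the mean activation of sample wells on that plate plus 3 SD, cut at about 8% in these data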
OPRM1 ag: OPRM1 agonism in mouse HTR2A counterscreen. 2,300 compounds, 5.3% hits. U2OS OPRM1 beta-arrestin PathHunter, luminescence; DMSO 0%, DAMGO 9.3 µM 100%. activation, % at 9.3 µM. shares compounds with m5-HT2A agonist;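 active = mean activation above the mean of DMSO-only wells plus 3 SD, cut at about 0.5% in these data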
Target sequence (P35372 whole entry, looked up): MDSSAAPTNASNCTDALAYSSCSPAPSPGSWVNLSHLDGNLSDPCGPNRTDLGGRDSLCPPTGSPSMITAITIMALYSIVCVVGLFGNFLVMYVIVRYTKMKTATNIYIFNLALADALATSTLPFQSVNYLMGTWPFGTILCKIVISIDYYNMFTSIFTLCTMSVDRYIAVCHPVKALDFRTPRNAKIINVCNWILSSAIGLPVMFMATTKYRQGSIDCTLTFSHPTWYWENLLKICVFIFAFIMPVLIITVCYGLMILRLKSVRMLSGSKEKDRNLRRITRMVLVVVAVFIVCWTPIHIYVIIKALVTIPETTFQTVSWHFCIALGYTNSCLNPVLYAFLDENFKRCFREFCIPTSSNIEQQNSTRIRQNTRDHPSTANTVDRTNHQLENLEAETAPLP
HTR2A ag conf: mouse HTR2A agonism confirmed; activation, % at 7.6 µM; AID 624381; shares compounds with m5-HT2A agonist; 2,300 compounds, 19% hits; CHO-K1 PathHunter beta-arrestin recruitment, luminescence; DMSO 0%, 30 µM serotonin 100%;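 active = mean activation across triplicates above the hit threshold derived in the original primary screen, cut at about 15% in these data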
Of the large screens only hits and unclear results are named; the others gave an inactive call (follow-up assays come after a bar, where shown). In the library only some 2.7% were active in any assay of this set; here they are far more common.

CC(C)[C@H](NC(=O)C1CC(=O)N(c2ccc3c(c2)OCCO3)C1)C(=O)NC1CCCC1 (stereo partly specified)	m5-HT2A agonist 22 | OPRM1 ag inactive | HTR2A ag conf inactive
CC(=O)N1C[C@H]2CON(C)[C@H]2C[C@H]1c1ccccc1Br	m5-HT2A agonist 18 (no result: Hep lipid drop, PREPL inhibitor, NTR1 ag) | OPRM1 ag inactive | HTR2A ag conf inactive
COc1cc2c(cc1OC)[C@@H]1Cc3cc4c(cc3[C@H](C2)N1C)OCO4	m5-HT2A agonist 18 (no result: Hep lipid drop) | OPRM1 ag inactive | HTR2A ag conf inactive
COc1cc2c(c(OC)c1OC)-c1ccc(N(C)CC(OC)OC)c(=O)cc1[C@@H](NC(C)=O)CC2	m5-HT2A agonist 25.2 (no result: Hep lipid drop) | OPRM1 ag inactive | HTR2A ag conf inactive
O=C1/C(=C/c2ccc([N+](=O)[O-])cc2)C=C(c2ccccc2)N1c1ccccc1	none (no result: Hep lipid drop)
Cc1ccccc1-n1ncc2c1CC(C)(C)CC2NC(=O)C1=CC(=O)CC(C)(C)O1 (stereo unspecified)	m5-HT2A agonist 32 | OPRM1 ag inactive | HTR2A ag conf inactive
Cn1nc(C(=O)NNC(=O)c2ccccc2F)c2ccccc2c1=O	none (no result: Hep lipid drop)
CCC(=O)Nc1nc2c(s1)COc1ccccc1-2	m5-HT2A agonist 18 | OPRM1 ag inactive | HTR2A ag conf inactive
N=c1c(C(=O)NCc2ccccc2)cc2c(=O)n3ccccc3nc2n1Cc1ccco1	none
COc1ccccc1NC(=O)COC(=O)Cc1c[nH]c2ccccc12	m5-HT2A agonist 15 | OPRM1 ag inactive | HTR2A ag conf inactive
COc1cccc(F)c1C(=O)NC(=O)Nc1ccc2nc(C)oc2c1	none
C[C@@H]1CN[C@H](CCO)/C1=C\c1ccccc1	m5-HT2A agonist 16 (no result: Hep lipid drop, PREPL inhibitor, NTR1 ag) | OPRM1 ag inactive | HTR2A ag conf inactive
COc1cc(/C=C2\SC(=O)N(CCNC(=O)c3c(C)noc3C)C2=O)cc(OC)c1OC	m5-HT2A agonist 21 (no result: Hep lipid drop) | OPRM1 ag inactive | HTR2A ag conf inactive
COc1cc(OC)cc(C(=O)NCC(C)NC(=O)c2cc(OC)cc(OC)c2)c1 (stereo unspecified)	none (no result: Hep lipid drop)
O=C(O)C1=CCNCC1	m5-HT2A agonist 18 (no result: Hep lipid drop) | OPRM1 ag inactive | HTR2A ag conf inactive
Cc1cc2oc(=O)cc(CN3CCN(c4ccc(Cl)c(Cl)c4)CC3)c2cc1Cl	m5-HT2A agonist 17 (no result: Hep lipid drop, MC4R antag cAMP, PREPL inhibitor, NTR1 ag, MC4R barr agon) | OPRM1 ag inactive | HTR2A ag conf inactive
Cc1cccc(C(=O)N2CCN(Cc3ccc4c(c3)OCO4)CC2)c1	m5-HT2A agonist 15 (no result: Hep lipid drop) | OPRM1 ag inactive | HTR2A ag conf inactive
O=C(NCc1ccco1)C1CC(c2cc(C(F)(F)F)cc(C(F)(F)F)c2)=NO1 (stereo unspecified)	none
O=S(=O)(c1ccc(OCC(O)CN2CCCC2)cc1)N1CCOCC1 (stereo unspecified)	none
Cc1nnc(NC(=O)CSc2nnc(CC(=O)Nc3ccccc3F)n2C)s1	none
C#CCOCCOCCOCCNc1nc(N2CCN(C(=O)CCCCCCCCCCNC(=O)[C@H](CCCCN)n3cc(CCO)nn3)CC2)nc(N2CCN(C(=O)CCCCCCCCCCNC(=O)[C@H](CCCCN)n3cc(CCCC(=O)O)nn3)CC2)n1	none (no result: Hep lipid drop)
O=C(NC(Cc1c[nH]c2ccccc12)C(=O)O)c1ccc(F)cc1 (stereo unspecified)	none
CCCCN(CC)C(=O)Cn1ncc2c1-c1cc(C)ccc1OC2	m5-HT2A agonist 17 (no result: Hep lipid drop) | OPRM1 ag inactive | HTR2A ag conf inactive
CC(Oc1ccccc1)C(=O)N1CCC2(CC1)CC(=O)c1ccccc1O2 (stereo unspecified)	none (no result: Hep lipid drop)
Cc1cc(C)cc(N(C(=O)CCC(=O)Nc2cc(C)on2)C(C(=O)NC2CCCC2)c2ccco2)c1 (stereo unspecified)	none
COc1ccc(CNC(=O)COC(=O)c2ccc(S(=O)(=O)N3CCOCC3)cc2)cc1	none (no result: Hep lipid drop)
O=C(NCCc1ccccc1)C1CCCN(c2ncnc3c2nc2n3CCCCC2)C1 (stereo unspecified)	m5-HT2A agonist 14.5 | OPRM1 ag inactive | HTR2A ag conf inactive
O=C(CCSCc1ccc(Cl)cc1)NCCc1ccccc1	none
COc1cccc(C2=CC(c3ccccc3)n3nnnc3N2)c1 (stereo unspecified)	none (no result: Hep lipid drop, NTR1 ag)
Oc1cc2c(c(Cl)c1O)CCNCC2c1ccccc1 (stereo unspecified)	m5-HT2A agonist 24 (no result: Hep lipid drop) | OPRM1 ag inactive | HTR2A ag conf 100
CCOC(=O)CN(C(=O)c1snc(C(N)=O)c1N)C(C(=O)NC1CCCCC1)c1ccc(F)cc1 (stereo unspecified)	none
CC(C)CC(=O)Nc1ccc(C(=O)COC(=O)CN2C(=O)NC3(CCCCC3C)C2=O)cc1 (stereo unspecified)	m5-HT2A agonist 18 (no result: Hep lipid drop, PREPL inhibitor) | OPRM1 ag inactive | HTR2A ag conf inactive
CC(C)(C)N(Cc1ccccc1)C(=O)COC(=O)CCN1C(=O)C2CC=CCC2C1=O (stereo unspecified)	m5-HT2A agonist 15 (no result: Hep lipid drop, PREPL inhibitor) | OPRM1 ag inactive | HTR2A ag conf inactive
O=C(COc1cccnc1[N+](=O)[O-])NCCc1ccc(F)cc1	none
O=C(NNC(=O)c1cc(Br)c(Br)s1)c1csc(N2CCOCC2)n1	none (no result: Hep lipid drop)
CCOc1ccc(CNC(=O)CN2C(=O)C(c3ccccc3)Oc3cccnc32)cc1 (stereo unspecified)	none
CC(C)N=c1scc(-c2ccco2)n1/N=C/c1ccc(O)c(O)c1	m5-HT2A agonist 18 (no result: Hep lipid drop) | OPRM1 ag 1.1 | HTR2A ag conf inactive
COc1ccccc1OCCNC(=O)c1ccc(C)c(S(=O)(=O)N2CCOCC2)c1	none (no result: Hep lipid drop)
O=C1NC[C@H](CCCCN2CCN(CC3CCCCC3)C(=O)C2=O)N(Cc2ccccc2)C1=O	none (no result: Hep lipid drop, MC4R antag cAMP, PREPL inhibitor, NTR1 ag, MC4R barr agon)
Cc1noc(C)c1S(=O)(=O)Nc1ccc2c(c1)C(=O)N([C@H](C)CO)C[C@H](C)[C@@H](CN(C)C(=O)NC1CCCCC1)O2	m5-HT2A agonist 15 (no result: Hep lipid drop) | OPRM1 ag inactive | HTR2A ag conf inactive
Nc1cccc2c(O)cccc12	none (no result: Hep lipid drop)
S=c1[nH]nc([C@@H]2C[C@H]2c2ccccc2)n1-c1ccccc1Cl	none
